Data set [1] deals with AD model rats. The experiment in a line: Bielschowsky silver staining of hippocampus of AD model rats. The class given is in vivo. As to conditions: AD rats, 10, 20 mg/kg, versus AD model group. The procedure, abridged:
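SD rats (8 weeks, 280 ± 10 g) got bilateral hippocampal Aβ25-35 (10 μg in 2 μL, pre-aggregated 4 days at 37 °C); sham rats got saline. Formalin-fixed paraffin coronal sections (40 μm) were stained by modified Bielschowsky silver (20% AgNO3, ammoniacal silver), and positive neurons were counted at 10 × 40.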

In data set [2] the test system is AD model rats. The experiment in a line: Open-field test in Aβ25-35-induced AD model rats. The format is in vivo. As to conditions: for total distance moved in open field: AD rats, Aβ model group 17.34 ± 3.88. The method in brief:
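After 1 h acclimation, each rat explored a dimly lit 100 × 100 × 50 cm box for 2 min, with 70% ethanol cleaning between trials. Video gave total distance and central-zone time. Mean ± SEM, t-test.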

The target of data set [3] is AChE (Homo sapiens, UniProt P22303). The data set can be described thus: biochemical.
The subject of data set [4] is AD model rats. The data set can be described thus: Nissl staining of hippocampal CA1 region of AD model rats. The following applies: 10 and 20 mg/kg groups. The format is in vivo. The method in brief: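 Brains were paraformaldehyde-postfixed and cryoprotected in 30% sucrose. Frozen 25 μm hippocampal sections were stained with 2% cresyl violet for 5 min. Necrotic CA1 cells were counted by light microscopy (n = 5 rats/group, three sections per rat).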

In data set [5] the test system is PC12 cells. The experiment in a line: Cytotoxicity in PC12 cells. The class given is cell-based. The following applies: 10 μM, 24 h. The procedure, abridged: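 PC12 cells were grown in DMEM with 10% FBS and penicillin/streptomycin (37 °C, 5% CO2), seeded at 10⁵/well and left 24 h. Test compound (DMSO stock diluted in medium) was given at 10 μM for 24 h, with edaravone as positive control. MTT was added for 2 h, formazan was dissolved in DMSO, and absorbance was read at 490 nm.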

Data set [6] deals with AD model rats. The experiment in a line: Morris water maze in Aβ25-35-induced AD model rats. The format is in vivo. As to conditions: compared to the model rats (p < 0.05). The method in brief: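 Pool 180 cm wide, water at 25 ± 1 °C, hidden platform 2 cm submerged. Training: four 2-min trials daily (30 min apart) for 5 days. Escape latency and swim path were video-tracked. Probe trial: platform removed, 2-min swim, crossings counted. Mean ± SEM, t-test.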

For data set [7], the system named is ICR mice. The data set can be described thus: Acute oral toxicity test in mice. The class given is in vivo. As to conditions: for deaths: 10 animals; for deaths / death rate: 14 day. The method in brief:
(§1)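 ICR mice (18–22 g, half male, half female), seven groups of 10. Single oral gavage of 1310, 1638, 2048, 2560, 3200 or 4000 mg/kg, suspended in 0.5% carboxymethyl cellulose; the control group received vehicle. General behaviour, toxicity signs and mortality were followed for 14 days. LD50 was estimated by log-probit regression of mortality.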

Data set [8] is described as follows: Acute oral toxicity test in mice. The class given is in vivo. The following applies: both, ICR, mouse, in vivo, po. The method in brief:
as §1

For data set [9], the system named is Aβ1-42. The experiment in a line: Immunohistochemistry for Aβ1-42 in hippocampus of AD model rats. The class given is in vivo. The following applies: AD rats, 10, 20 mg/kg, compared with the model group (p < 0.05). The procedure, abridged:
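Hippocampal sections from five rats: endogenous peroxidase blocked, 5% normal goat serum in 0.3% Triton/PBS, rabbit anti-Aβ1-42 (1:300) overnight at 4 °C, biotinylated goat anti-rabbit (1:500) 1 h at room temperature, then DAB for 10 min.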

Data set [10] concerns AD model rats. The experiment in a line: HE staining of hippocampus CA3 region of AD model rats. The class given is in vivo. As to conditions: AD rats, 5, 10, and 20 mg/kg.
Setting [11] is: mice, single oral dose 1310 mg/kg.
[12] abbreviates: mice, single oral dose 1638 mg/kg.
[13] abbreviates: mice, single oral dose 2048 mg/kg.
Where [14] appears, read: mice, single oral dose 2560 mg/kg.
The mark [15] stands for this setting: mice, single oral dose 3200 mg/kg.
[16] abbreviates: mice, single oral dose 4000 mg/kg.

Molecules are shown by their SMILES.

AChE, sequence (P22303 32-614): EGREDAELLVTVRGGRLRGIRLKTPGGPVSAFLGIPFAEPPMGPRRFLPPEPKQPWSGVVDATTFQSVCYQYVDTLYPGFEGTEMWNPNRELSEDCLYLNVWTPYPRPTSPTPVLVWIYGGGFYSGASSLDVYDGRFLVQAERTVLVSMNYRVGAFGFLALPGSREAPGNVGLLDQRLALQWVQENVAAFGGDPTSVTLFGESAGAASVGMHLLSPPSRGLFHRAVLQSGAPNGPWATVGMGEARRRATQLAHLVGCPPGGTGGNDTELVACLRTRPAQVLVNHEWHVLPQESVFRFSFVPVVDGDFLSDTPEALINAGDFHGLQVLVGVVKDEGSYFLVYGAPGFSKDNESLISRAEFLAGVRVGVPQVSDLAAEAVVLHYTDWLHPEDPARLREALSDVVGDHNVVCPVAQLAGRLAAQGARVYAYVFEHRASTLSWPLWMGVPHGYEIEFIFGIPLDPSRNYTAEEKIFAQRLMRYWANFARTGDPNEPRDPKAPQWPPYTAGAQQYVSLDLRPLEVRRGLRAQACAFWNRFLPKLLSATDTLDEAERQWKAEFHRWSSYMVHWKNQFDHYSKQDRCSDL

As a reminder, the IC50 is the concentration that inhibits the measured activity by half. The low end stands for higher potency, the high end for lower potency. As usually defined, the LD50 is the dose at which mortality reaches 50%. Low readings indicate a more toxic substance, high ones a less toxic substance. With `COc1c(OC(=O)N(C)c2ccccc2)cc2oc3cc4c(c(O)c3c(=O)c2c1CC=C(C)C)C=CC(C)(C)O4` [AMG-1, 5-Hydroxy-8-methoxy-2,2-dimethyl-7-(3-methylbut-2-en-1-yl)-6-oxo-2,6-dihydropyrano[3,2-b]xanthen-9-yl methyl(phenyl)carbamate], the “number of senile plaques in hippocampus (silver staining)” value in [1] is “less”. The “time spent in the central zone in open field” value in [2] (AD rats, 5, 10, 20 mg/kg oral 30 days, compared to the Aβ model group) is on record as “dose-dependent increase”. For the same compound, the “total distance moved in open field” value in data set [2] (AMG-1 20 mg/kg oral once daily 30 days) is reported as 28.55 ± 6.87 m. In data set [3], the IC50 stood at 52.6 ± 11.3 µM. Also, the “neuronal damage in hippocampal CA1 (Nissl staining)” value in data set [4] is reported as “significantly attenuated”. In data set [5], the “inhibition ratio (cytotoxic effect, cell proliferation)” value (shortened to “inhibition ratio”) came to 7.2%. Moreover, in data set [6] (probe trial), the “time in the target quadrant” value is on record as “significantly more time”. Besides, the “time to reach the place of the removed platform” value in data set [6] (probe trial) is “significantly less time”. Further, the “escape latency in Morris water maze” value in data set [6] (retention phase) was “significant improvements”. Also, the “total distance traveled in Morris water maze” value in data set [6] (retention phase) was “significant improvements”. Moreover, the “toxicity at the dose for administration” value in data set [7] (level of 20 mg/kg or less) is recorded as “no obvious toxicity”. Further, the signs of toxicity result in data set [7] (mice, acute oral toxicity experiment period) was “messy furs and loose gray stool around the anus”. In addition, in [7] (mice, highest dosed group 4000 mg/kg oral), the “time found dead after administration” value fell in the range of 16 to 48 h. The deaths is reported as 0 in [7] (setting [11]); 1 in data set [7] (setting [12]); 4 in [7] (setting [13]); 6 in data set [7] (setting [14]); 7 in data set [7] (setting [15]); 9 in data set [7] (setting [16]). The death rate in data set [7] (setting [11]) came to 0%; in data set [7] (setting [12]), 10%; in [7] (setting [13]), 40%; in data set [7] (setting [14]), 60%; in data set [7] (setting [15]), 70%; in [7] (setting [16]) it was 90%. Besides, the 50% lethal dose (LD50) at 14 day in [8] came out at 2470 mg/kg. The “expression of Aβ1-42 in hippocampus (immunohistochemistry)” value in data set [9] is given as “significantly reduced expression”. For the same compound, the “pyramidal cell morphology and density, hippocampus CA3 (HE staining)” value in data set [10] was “better cell morphology and density than those in the model group”.
Regarding `CCN(C(=O)Oc1cc2oc3cc4c(c(O)c3c(=O)c2c(CC=C(C)C)c1OC)C=CC(C)(C)O4)c1ccccc1` [AMG-2, 5-Hydroxy-8-methoxy-2,2-dimethyl-7-(3-methylbut-2-en-1-yl)-6-oxo-2,6-dihydropyrano[3,2-b]xanthen-9-yl ethyl(phenyl)carbamate], in [3], the IC50 amounted to 35.1 ± 9.38 µM. The “inhibition ratio” value in data set [5] turned out to be 6.7%.
On the same counts, the results for `COc1c(OC(=O)N(C)c2ccccc2C)cc2oc3cc4c(c(O)c3c(=O)c2c1CC=C(C)C)C=CC(C)(C)O4` [AMG-3, 5-Hydroxy-8-methoxy-2,2-dimethyl-7-(3-methylbut-2-en-1-yl)-6-oxo-2,6-dihydropyrano[3,2-b]xanthen-9-yl methyl(o-tolyl)carbamate] are 32.9 ± 7.78 µM and 5.9%.
With `COc1cc2c(cc1OC)C(=O)C(CC1CCN(Cc3ccccc3)CC1)C2` (stereo not drawn) [donepezil, reference compound], in [2] (donepezil 1 mg/kg oral once daily 30 days), the “total distance moved in open field” value turned out to be 31.37 ± 7.14 m.
For the compound `CC1=NN(c2ccccc2)C(=O)C1` [edaravone, reference compound], the “inhibition ratio” value in data set [5] is 0%.
In data set [3], `COc1c(O)cc2oc3cc(O)c(CC=C(C)C)c(O)c3c(=O)c2c1CC=C(C)C` [α-M, 1,3,6-trihydroxy-7-methoxy-2,8-bis(3-methylbut-2-en-1-yl)-9H-xanthen-9-one, reference compound] had an IC50 of 34.3 ± 6.06 µM. Further, the “inhibition ratio” value in data set [5] amounted to 73.1%.

These data come from PMC7203693 (ACS Omega, 2020).
